{
  "source": "ChEMBL document CHEMBL1135955",
  "about": "“Substituted benzocyloheptenes as potent and selective alpha(v) integrin antagonists” (Bioorg Med Chem Lett, 2002)",
  "key": {"Homo sapiens": {"species_on_record": "Homo sapiens", "assay": "Oral absorption using Caco-2 cell monolayers.", "type": "ADME", "conditions": "in vitro"}, "IGROV-1": {"system": "IGROV-1", "assay": "Cellular adhesion inhibitory concentration with IGROV-1 cell line.", "type": "functional, cell-based", "conditions": "Homo sapiens", "outline": "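Human ovarian carcinoma IGROV-1 cells were preincubated with compound before adhesion. They were then washed, fixed and stained with crystal violet, and adhesion was quantified by image analysis. IC50 came from sigmoid variable-slope fits of dose–response sets from at least two experiments.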"}, "Integrin alpha-V/beta-3": {"molecular_target": "Integrin alpha-V/beta-3 (Homo sapiens, UniProt P05106+P06756)", "sequence (P05106 27-788 limits assumed)": "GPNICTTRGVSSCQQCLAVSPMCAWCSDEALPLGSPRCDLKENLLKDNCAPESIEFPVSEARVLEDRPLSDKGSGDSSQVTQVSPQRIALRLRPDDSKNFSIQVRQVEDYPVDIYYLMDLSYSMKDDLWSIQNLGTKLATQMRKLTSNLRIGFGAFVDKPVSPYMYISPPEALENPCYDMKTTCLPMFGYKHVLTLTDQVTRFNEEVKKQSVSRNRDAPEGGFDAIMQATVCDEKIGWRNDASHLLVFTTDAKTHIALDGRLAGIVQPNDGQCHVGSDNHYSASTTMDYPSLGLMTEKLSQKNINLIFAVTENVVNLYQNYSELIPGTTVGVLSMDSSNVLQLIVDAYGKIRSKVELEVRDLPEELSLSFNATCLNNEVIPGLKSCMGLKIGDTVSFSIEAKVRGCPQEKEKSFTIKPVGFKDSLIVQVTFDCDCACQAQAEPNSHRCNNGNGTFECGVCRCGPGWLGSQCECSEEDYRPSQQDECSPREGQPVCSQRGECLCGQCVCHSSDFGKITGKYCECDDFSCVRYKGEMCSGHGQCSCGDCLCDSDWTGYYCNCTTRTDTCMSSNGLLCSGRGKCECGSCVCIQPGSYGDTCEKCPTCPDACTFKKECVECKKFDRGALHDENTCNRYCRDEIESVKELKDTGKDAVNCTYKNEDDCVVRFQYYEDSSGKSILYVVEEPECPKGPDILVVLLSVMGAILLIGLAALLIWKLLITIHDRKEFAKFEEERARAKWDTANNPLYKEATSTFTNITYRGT", "sequence (P06756 31-889 limits assumed)": "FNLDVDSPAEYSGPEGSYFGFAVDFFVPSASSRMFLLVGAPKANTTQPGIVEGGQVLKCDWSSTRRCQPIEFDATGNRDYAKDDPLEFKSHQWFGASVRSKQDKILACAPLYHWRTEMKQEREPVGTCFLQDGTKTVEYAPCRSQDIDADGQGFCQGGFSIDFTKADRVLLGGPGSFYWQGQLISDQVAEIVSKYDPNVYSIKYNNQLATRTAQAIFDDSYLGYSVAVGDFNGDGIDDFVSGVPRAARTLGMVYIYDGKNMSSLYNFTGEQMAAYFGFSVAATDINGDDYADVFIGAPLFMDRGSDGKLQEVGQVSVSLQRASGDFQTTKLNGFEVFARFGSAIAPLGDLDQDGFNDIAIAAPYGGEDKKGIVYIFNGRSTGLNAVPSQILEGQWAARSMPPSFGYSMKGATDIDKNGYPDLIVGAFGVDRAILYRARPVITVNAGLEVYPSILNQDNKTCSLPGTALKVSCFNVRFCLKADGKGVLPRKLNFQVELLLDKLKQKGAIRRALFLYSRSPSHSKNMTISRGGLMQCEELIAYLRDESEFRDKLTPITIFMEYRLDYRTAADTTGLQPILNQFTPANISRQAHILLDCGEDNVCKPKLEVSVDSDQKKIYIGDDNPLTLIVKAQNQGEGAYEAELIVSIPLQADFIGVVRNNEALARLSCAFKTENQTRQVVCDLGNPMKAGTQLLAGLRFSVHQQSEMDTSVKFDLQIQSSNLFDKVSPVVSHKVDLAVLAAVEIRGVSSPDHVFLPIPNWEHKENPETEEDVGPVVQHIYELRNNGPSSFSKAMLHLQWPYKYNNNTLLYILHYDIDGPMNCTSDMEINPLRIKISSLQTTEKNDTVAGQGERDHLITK", "sequence (P06756 891-1048 limits assumed)": "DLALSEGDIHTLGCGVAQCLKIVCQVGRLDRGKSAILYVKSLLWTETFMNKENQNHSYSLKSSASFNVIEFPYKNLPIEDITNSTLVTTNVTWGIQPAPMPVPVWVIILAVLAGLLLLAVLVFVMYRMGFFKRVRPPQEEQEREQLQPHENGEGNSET", "assay": "Displacement of vitronectin from Human integrin alphaV-beta3", "type": "protein-complex assay", "outline": "(§1)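 Purified-receptor ligand-binding assay on human integrins αvβ3 and αvβ5 (vitronectin displacement) and αIIbβ3 (receptor from platelets). Bound ligand was detected indirectly by colorimetric reading after adding an anti-biotin antibody coupled to alkaline phosphatase. IC50 came from sigmoid variable-slope fits of dose–response data from at least two experiments per compound.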"}, "[1]": {"molecular_target": "Integrin alpha-IIb/beta-3 (Homo sapiens, UniProt P05106+P08514)", "sequence (P05106 27-788 limits assumed)": "as the sequence (P05106 27-788 limits assumed) above", "sequence (P08514 32-887 limits assumed)": "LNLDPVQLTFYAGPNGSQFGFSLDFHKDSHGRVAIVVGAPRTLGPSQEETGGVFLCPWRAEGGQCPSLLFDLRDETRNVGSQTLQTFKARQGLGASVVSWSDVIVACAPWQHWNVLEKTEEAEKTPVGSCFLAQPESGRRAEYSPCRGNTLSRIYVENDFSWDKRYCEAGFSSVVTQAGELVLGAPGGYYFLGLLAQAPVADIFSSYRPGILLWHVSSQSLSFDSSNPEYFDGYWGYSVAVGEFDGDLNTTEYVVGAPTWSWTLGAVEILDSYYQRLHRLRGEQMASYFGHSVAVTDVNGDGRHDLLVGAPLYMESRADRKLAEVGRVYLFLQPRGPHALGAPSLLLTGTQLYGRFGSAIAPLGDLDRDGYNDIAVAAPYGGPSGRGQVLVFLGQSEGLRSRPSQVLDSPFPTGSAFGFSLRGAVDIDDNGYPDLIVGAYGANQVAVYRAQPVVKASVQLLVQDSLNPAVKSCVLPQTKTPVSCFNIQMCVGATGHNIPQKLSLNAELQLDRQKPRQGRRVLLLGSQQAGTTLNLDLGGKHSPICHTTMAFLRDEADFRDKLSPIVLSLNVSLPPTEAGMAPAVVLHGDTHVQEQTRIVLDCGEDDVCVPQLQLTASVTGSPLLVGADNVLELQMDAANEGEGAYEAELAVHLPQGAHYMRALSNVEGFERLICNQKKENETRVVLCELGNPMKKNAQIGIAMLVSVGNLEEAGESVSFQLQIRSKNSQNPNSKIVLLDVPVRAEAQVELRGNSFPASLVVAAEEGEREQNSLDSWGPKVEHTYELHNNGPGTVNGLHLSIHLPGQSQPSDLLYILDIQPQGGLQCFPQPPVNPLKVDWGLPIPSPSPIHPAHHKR", "sequence (P08514 891-1039 limits assumed)": "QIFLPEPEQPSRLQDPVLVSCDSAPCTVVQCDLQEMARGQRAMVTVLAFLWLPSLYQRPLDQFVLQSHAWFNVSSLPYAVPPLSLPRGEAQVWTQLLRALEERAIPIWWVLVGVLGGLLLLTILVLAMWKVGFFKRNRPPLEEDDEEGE", "assay": "Displacement of fibrinogen from Human integrin alphaIIb-beta3", "type": "protein-complex assay", "outline": "as §1"}, "Integrin alpha-V/beta-5": {"molecular_target": "Integrin alpha-V/beta-5 (Homo sapiens, UniProt P06756+P18084)", "sequence (P06756 31-889 limits assumed)": "as the sequence (P06756 31-889 limits assumed) above", "sequence (P06756 891-1048 limits assumed)": "as the sequence (P06756 891-1048 limits assumed) above", "sequence (P18084 24-799 limits assumed)": "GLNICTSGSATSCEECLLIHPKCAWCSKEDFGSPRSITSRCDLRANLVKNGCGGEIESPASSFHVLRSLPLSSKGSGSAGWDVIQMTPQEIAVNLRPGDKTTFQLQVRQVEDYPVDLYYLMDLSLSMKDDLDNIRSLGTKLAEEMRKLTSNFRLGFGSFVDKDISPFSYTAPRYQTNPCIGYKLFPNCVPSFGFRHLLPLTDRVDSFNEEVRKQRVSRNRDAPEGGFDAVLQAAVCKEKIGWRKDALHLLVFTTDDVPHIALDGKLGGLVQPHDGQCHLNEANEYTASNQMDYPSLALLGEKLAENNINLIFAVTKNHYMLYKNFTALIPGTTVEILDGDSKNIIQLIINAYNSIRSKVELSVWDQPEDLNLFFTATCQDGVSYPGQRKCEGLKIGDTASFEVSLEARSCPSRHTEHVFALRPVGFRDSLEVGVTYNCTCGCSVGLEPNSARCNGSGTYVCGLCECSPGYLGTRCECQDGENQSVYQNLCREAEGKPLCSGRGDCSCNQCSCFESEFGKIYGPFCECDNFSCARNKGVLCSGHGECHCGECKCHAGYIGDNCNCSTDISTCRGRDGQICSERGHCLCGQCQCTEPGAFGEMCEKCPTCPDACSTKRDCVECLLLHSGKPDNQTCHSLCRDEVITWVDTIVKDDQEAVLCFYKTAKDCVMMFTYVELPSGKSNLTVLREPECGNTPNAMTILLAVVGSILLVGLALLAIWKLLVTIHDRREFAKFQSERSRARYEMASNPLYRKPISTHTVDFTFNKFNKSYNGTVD", "assay": "Displacement of vitronectin from human integrin alphaV-beta5", "type": "protein-complex assay", "outline": "as §1"}},
  "data": [
    {"smiles": "O=C(O)CC1CC(CNC(=O)CCCc2ccc3c(n2)NCCC3)=CCc2ccccc21", "note": "(stereo not given)", "values": [
      {"measurement": "Absorption", "setting": "Homo sapiens", "value": 92, "unit": "%"},
      {"measurement": "IC50", "setting": "IGROV-1", "value": 6.9, "unit": "nM"},
      {"measurement": "IC50", "setting": "Integrin alpha-V/beta-3", "value": 0.3, "unit": "nM"},
      {"measurement": "IC50", "setting": "[1]", "value": 1490, "unit": "nM"},
      {"measurement": "IC50", "setting": "Integrin alpha-V/beta-5", "value": 0.3, "unit": "nM"}
    ]},
    {"smiles": "O=C(O)CC1CC(CNC(=O)CCNc2ccccn2)=CCc2ccccc21", "note": "(stereo not given)", "values": [
      {"measurement": "Absorption", "setting": "Homo sapiens", "value": 93, "unit": "%"},
      {"measurement": "IC50", "setting": "IGROV-1", "value": 338, "unit": "nM"},
      {"measurement": "IC50", "setting": "Integrin alpha-V/beta-3", "value": 584, "unit": "nM"},
      {"measurement": "IC50", "setting": "[1]", "value": 1700, "unit": "nM"},
      {"measurement": "IC50", "setting": "Integrin alpha-V/beta-5", "value": 22, "unit": "nM"}
    ]},
    {"smiles": "O=C(O)CC1CC(CNC(=O)CCCNC2=NCCCN2)=CCc2ccccc21", "note": "(stereo not given)", "values": [
      {"measurement": "Absorption", "setting": "Homo sapiens", "value": "< 20", "unit": "%"},
      {"measurement": "IC50", "setting": "IGROV-1", "value": 2.7, "unit": "nM"},
      {"measurement": "IC50", "setting": "Integrin alpha-V/beta-3", "value": 0.2, "unit": "nM"},
      {"measurement": "IC50", "setting": "[1]", "value": 330, "unit": "nM"},
      {"measurement": "IC50", "setting": "Integrin alpha-V/beta-5", "value": 0.1, "unit": "nM"}
    ]},
    {"smiles": "O=C(O)CC1CC(CNC(=O)CCCNc2nccs2)=CCc2ccccc21", "note": "(stereo not given)", "values": [
      {"measurement": "Absorption", "setting": "Homo sapiens", "value": 96, "unit": "%"},
      {"measurement": "IC50", "setting": "IGROV-1", "value": 40, "unit": "nM"},
      {"measurement": "IC50", "setting": "Integrin alpha-V/beta-3", "value": 45, "unit": "nM"},
      {"measurement": "IC50", "setting": "[1]", "value": "> 10000", "unit": "nM"},
      {"measurement": "IC50", "setting": "Integrin alpha-V/beta-5", "value": 20, "unit": "nM"}
    ]},
    {"smiles": "O=C(O)CC1CC(CNC(=O)CCCCNc2ccccn2)=CCc2ccccc21", "note": "(stereo not given)", "values": [
      {"measurement": "Absorption", "setting": "Homo sapiens", "value": 96, "unit": "%"},
      {"measurement": "IC50", "setting": "IGROV-1", "value": 12, "unit": "nM"},
      {"measurement": "IC50", "setting": "Integrin alpha-V/beta-3", "value": 2.7, "unit": "nM"},
      {"measurement": "IC50", "setting": "[1]", "value": 1200, "unit": "nM"},
      {"measurement": "IC50", "setting": "Integrin alpha-V/beta-5", "value": 0.9, "unit": "nM"}
    ]},
    {"smiles": "CN(CCCC(=O)NCC1=CCc2ccccc2C(CC(=O)O)C1)c1ccccn1", "note": "(stereo not given)", "values": [
      {"measurement": "Absorption", "setting": "Homo sapiens", "value": 94, "unit": "%"},
      {"measurement": "IC50", "setting": "IGROV-1", "value": 2030, "unit": "nM"},
      {"measurement": "IC50", "setting": "Integrin alpha-V/beta-3", "value": 68, "unit": "nM"},
      {"measurement": "IC50", "setting": "[1]", "value": 667, "unit": "nM"},
      {"measurement": "IC50", "setting": "Integrin alpha-V/beta-5", "value": 40, "unit": "nM"}
    ]},
    {"smiles": "O=C(O)CC1CC(CNC(=O)CCCNc2nc3ccccc3[nH]2)=CCc2ccccc21", "note": "(stereo not given)", "values": [
      {"measurement": "Absorption", "setting": "Homo sapiens", "value": "< 20", "unit": "%"},
      {"measurement": "IC50", "setting": "IGROV-1", "value": 1.8, "unit": "nM"},
      {"measurement": "IC50", "setting": "Integrin alpha-V/beta-3", "value": 0.6, "unit": "nM"},
      {"measurement": "IC50", "setting": "[1]", "value": 1020, "unit": "nM"},
      {"measurement": "IC50", "setting": "Integrin alpha-V/beta-5", "value": 0.5, "unit": "nM"}
    ]},
    {"smiles": "O=C(O)CC1CC(CNC(=O)CCCNc2ccccn2)=CCc2ccccc21", "note": "(stereo not given)", "values": [
      {"measurement": "Absorption", "setting": "Homo sapiens", "value": 95, "unit": "%"},
      {"measurement": "IC50", "setting": "IGROV-1", "value": 2, "unit": "nM"},
      {"measurement": "IC50", "setting": "Integrin alpha-V/beta-3", "value": 1.9, "unit": "nM"},
      {"measurement": "IC50", "setting": "[1]", "value": 4360, "unit": "nM"},
      {"measurement": "IC50", "setting": "Integrin alpha-V/beta-5", "value": 0.8, "unit": "nM"}
    ]},
    {"smiles": "O=C(O)CC1CC(CNC(=O)CCCNC2=NCCN2)=CCc2ccccc21", "note": "(stereo not given)", "values": [
      {"measurement": "Absorption", "setting": "Homo sapiens", "value": "< 20", "unit": "%"},
      {"measurement": "IC50", "setting": "IGROV-1", "value": 18, "unit": "nM"},
      {"measurement": "IC50", "setting": "Integrin alpha-V/beta-3", "value": 0.3, "unit": "nM"},
      {"measurement": "IC50", "setting": "[1]", "value": 110, "unit": "nM"},
      {"measurement": "IC50", "setting": "Integrin alpha-V/beta-5", "value": 0.2, "unit": "nM"}
    ]},
    {"smiles": "O=C(O)CC1CC(CNC(=O)CCNCc2ccccn2)=CCc2ccccc21", "note": "(stereo not given)", "values": [
      {"measurement": "Absorption", "setting": "Homo sapiens", "value": 23, "unit": "%"},
      {"measurement": "IC50", "setting": "IGROV-1", "value": 2700, "unit": "nM"},
      {"measurement": "IC50", "setting": "Integrin alpha-V/beta-3", "value": 842, "unit": "nM"},
      {"measurement": "IC50", "setting": "[1]", "value": 552, "unit": "nM"},
      {"measurement": "IC50", "setting": "Integrin alpha-V/beta-5", "value": 119, "unit": "nM"}
    ]}
  ]
}
